Results on 65 compounds are retold here after PubChem BioAssay AID522 (The Scripps Research Institute Molecular Screening Center, 2006).

Out of some 65,000 compounds screened, about 1,200 (1.8%) were called active.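 The calls were made as follows: active = activation above the mean activation of all tested compounds plus 3 SD (cut at about 50% in these data); inactive = the rest.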 For the sample, actives were picked, then their nearest neighbours and some compounds at random.

Sequence of Steroidogenic factor 1 (Homo sapiens) (Q13285 whole entry, looked up, the tested form may be a part): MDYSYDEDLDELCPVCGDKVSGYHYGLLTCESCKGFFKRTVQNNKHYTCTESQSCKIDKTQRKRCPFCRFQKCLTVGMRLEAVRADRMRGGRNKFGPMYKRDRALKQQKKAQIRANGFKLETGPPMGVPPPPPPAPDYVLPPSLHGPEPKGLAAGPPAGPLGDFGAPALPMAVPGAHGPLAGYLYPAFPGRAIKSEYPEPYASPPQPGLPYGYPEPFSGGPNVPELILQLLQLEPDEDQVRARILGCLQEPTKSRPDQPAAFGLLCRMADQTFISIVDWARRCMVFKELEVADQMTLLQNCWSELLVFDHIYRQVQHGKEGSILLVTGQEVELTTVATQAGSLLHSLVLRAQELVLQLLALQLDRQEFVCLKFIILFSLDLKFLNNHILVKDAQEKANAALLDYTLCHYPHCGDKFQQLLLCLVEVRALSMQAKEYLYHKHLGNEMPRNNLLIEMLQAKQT

This experiment deals with Steroidogenic factor 1 (Homo sapiens) (UniProt Q13285). Kind of experiment: activators of human SF-1, primary screen, cell-based, CHO-K1, Gal4-SF-1 LBD, luciferase luminescence (AID 522). As to conditions: CHO-K1 Gal4-SF-1 LBD luciferase reporter; at 10 µM; stronger effect = higher value; % increase over DMSO SF-1-specific signal. The procedure, abridged:
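Test system: CHO-K1 cells co-transfected with Gal4 DBD–human SF-1 LBD, 5xGal4 luciferase reporter. Quantity: 4,000 cells per well. Compound: 10 µM only. Incubation: compound added 1 h post-seeding, 20 h exposure at 37 °C, 5% CO2. Detection: SteadyLite luciferase luminescence. Replication: one test per compound.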
`O=C(CN1C(=O)NC2(CCCCC2)C1=O)NCCC1=CCCCC1`: the activation was 2.8% (inactive). The value for `COc1ccc2c(c1)CCc1c(C(=O)N3CCc4ccccc4C3)noc1-2` was 2.4% (inactive); that for `CCn1c(SCC(=O)Nc2nc3ccc(OC)cc3s2)nnc1-c1ccoc1C` was 13.2% (inactive). As for `O=S(=O)(c1cccc(-c2nnc(SC(F)F)n2-c2ccccc2)c1)N1CCCCC1`, the figure is 4.3% (inactive); as for `COc1ccc(OCc2ccc(-c3nc4ccccc4c(=O)n3N)o2)cc1`, 59% (active). The value for `COc1cc(-c2nc(-c3ccncc3)no2)cc(OC)c1OC` was -2.5% (inactive); that for `O=C(CSc1nc2[nH]ncc2c(=O)n1-c1ccccc1)N1CCCc2ccccc21` was 22.2% (inactive). For the compound `Cc1occc1C(=O)N1CCCc2ccccc21`, the activation is -7.2% (inactive).

On to `COC(=O)c1ccc(NC(=O)c2ccco2)cc1`, for which the activation was 85.3% (active).

As to `Cc1cccc(N2CCN(S(=O)(=O)c3ccc4c(c3)c(=O)n(C)c(=O)n4C)CC2C)c1` (stereo not given), the activation was 3.8% (inactive).

For `CCCCC(CCC(=O)Nc1ccc(C(=O)OCC)cc1)C(=O)O` (stereo not given), the activation is -8.4% (inactive). As for `CC(C)Cc1cc(C(=O)Nc2cc(Br)ccc2O)no1`, the figure is 11.7% (inactive). The value for `Cc1ccc(-c2noc(CN3CCN(Cc4ccccc4)CC3)n2)cc1` was 16.7% (inactive). Take `Fc1cc(F)c2nc(N3CCOCC3)sc2c1`: the activation is 52.6% (active). As for `COc1ccc(NC(=O)CSc2nnc(-c3cccs3)n2Cc2ccco2)cc1OC`, the figure is -6% (inactive); as for `O=S(=O)(Nc1ccc2nc(-c3ccco3)[nH]c2c1)c1ccccc1`, 53.5% (active); as for `COc1ccc(-n2nnc3c(=O)n(CC(=O)OCc4ccccc4)cnc32)cc1`, 9.3% (inactive).

Regarding `COc1ccc(-c2cc(C(=O)NC(C(=O)O)C(C)C)c(C)o2)cc1OC` (stereo not given), the activation is 56.5% (active). Take `CCOC(=O)c1ccc(-n2c(C)nc3c(cnn3-c3ccccc3C)c2=O)cc1`: the activation is 17.1% (inactive).

As to `CC(=NCC1CCCO1)c1c(O)[nH]c(=O)[nH]c1=O` (stereo not given), the activation was 12.9% (inactive). As for `O=C(Nc1ccc(NC(=O)c2cccs2)cn1)c1ccco1`, the figure is 73.3% (active); as for `CCOC(=O)C1Cn2c(nc3c(c2=O)C(C)(CC)Cc2ccccc2-3)S1` (stereo not given), -8.9% (inactive); as for `Cc1cc(C)cc(N(CC(=O)NCC2CCCO2)S(=O)(=O)c2c(C)noc2C)c1` (stereo not given), -8.7% (inactive). The value for `OC(COc1ccc2ccccc2c1)CN1CCOCC1` (stereo not given) was 39.4% (inactive); that for `CC(C)C[C@H](NC(=O)Nc1cccc(C(F)(F)F)c1)C(=O)O` was -1.1% (inactive). As for `CC(C)C(=O)Nc1cccc(C(=O)Nc2ccc3c(c2)OCO3)c1`, the figure is 55% (active); as for `Cc1ccc(C(=O)CSc2nc3ccccc3c(=O)n2N)o1`, 32.8% (inactive); as for `CCc1nnc(NC(=O)CCC(=O)O)s1`, -8.1% (inactive). Regarding `CCOc1cc(N2CCOCC2)c(OCC)cc1NC(=O)COc1cccc2cccnc12`, the activation was 8.2% (inactive).

With `COc1ccc(CNC(=O)c2c(C)cc(=O)oc2C)cc1OC`, the activation is 7.4% (inactive). As for `Cc1ccc(S(=O)(=O)NCc2cn3ccsc3n2)c(C)c1`, the figure is -0.8% (inactive); as for `O=C(Nc1ccccc1C(F)(F)F)c1cc(-c2ccc(O)cc2)on1`, 64.4% (active). As for `Cc1cccc(C)c1NC(=O)N1CC=C(n2c(=O)[nH]c3ccccc32)CC1`, the figure is -7.6% (inactive); as for `O=C(Cn1nnc(-c2ccccc2)n1)NCc1ccccc1`, 8.3% (inactive); as for `CCOC(=O)C1CCc2nc3ccccc3c(=O)n21` (stereo not given), 2.2% (inactive). As for `O=C(c1cc(-c2ccc(O)cc2)on1)N1CCCc2ccccc21`, the figure is 47.5% (inactive). On to `Cc1c(C(=O)NCC2CCCO2)sc2nc(-c3ccccc3)cn12` (stereo not given), for which the activation was 9% (inactive). As for `Cc1ccc(S(=O)(=O)N2CCC(N3CCCCCC3)CC2)cc1`, the figure is 10.8% (inactive). Turning to `Cc1ccc(Cn2c(NC(=O)c3ccco3)nc3ccccc32)cc1`, the activation is -1.8% (inactive). As for `COc1ccccc1Nc1ncnc2c1oc1ccccc12`, the figure is 91.8% (active); as for `O=C(OCC(=O)N1CCCC1)c1ccco1`, 14.1% (inactive).

On to `CC(=O)Nc1ccc(S(=O)(=O)N2CCN(CCCOc3cc(C)ccc3C)CC2)cc1`, for which the activation is -14.5% (inactive). Take `CC(NC(=O)COc1ccccc1)C(=O)NC1=NCCS1` (stereo not given): the activation is -0.2% (inactive). The value for `c1ccc(CSc2nnc(-c3ccco3)c(-c3ccco3)n2)cc1` was 0.5% (inactive); that for `CCC(=O)Oc1cccc(C(=O)Nc2ccc(-c3nnc(-c4ccco4)o3)cc2)c1` was 79.8% (active); that for `Cc1cc(N2C(=O)C(=O)/C(=C(/O)c3ccccc3)C2c2cccc(Br)c2)no1` (stereo not given) was 2.6% (inactive).

`c1ccc(CSc2nnc(-c3ccco3)n2Cc2ccccc2)cc1`: the activation was 76% (active). The value for `COc1ccc2c(c1)CCc1c(C(=O)Nc3c(C)n(C)n(-c4ccccc4)c3=O)noc1-2` was -6% (inactive); that for `COc1ccc(-c2cc(C(F)(F)F)n3nc(C(=O)N4CCOCC4)c(Cl)c3n2)cc1` was -9.4% (inactive); that for `COc1cccc(N(CC(=O)Nc2cccc(N(C)S(C)(=O)=O)c2)S(C)(=O)=O)c1` was 1.3% (inactive). As for `Cc1c(C(=O)CN2CCOCC2)[nH]c2ccccc12`, the figure is 8.5% (inactive); as for `Cc1ccc(C(c2nnnn2CS(=O)(=O)c2ccc(C)cc2)N2CCC(C(N)=O)CC2)cc1` (stereo not given), -4.8% (inactive); as for `O=C(NCc1ccccn1)c1cc2ccccc2oc1=O`, 12.4% (inactive).

Turning to `COC(=O)c1sccc1NC(=O)c1csc2c1CCCC2`, the activation was -11.7% (inactive). As for `COC(=O)c1ccc(NCC(=O)c2ccccc2)cc1`, the figure is 68.7% (active); as for `O=C(NCc1ccco1)c1nc(-c2ccccc2)n(-c2ccccc2)n1`, -4.9% (inactive).

As to `CCOC(=O)C1CCCCN1Cc1ccc(OC)c(OC)c1OC` (stereo not given), the activation is -21.3% (inactive). The value for `CCCCOC(=O)c1[nH]c(C)c(C(=O)OC)c1C` was 77.7% (active); that for `O=C(c1c(Cl)nc2sccn12)N1CCCc2ccccc21` was 4.7% (inactive); that for `c1c2c(cc3sc(N4CCCCC4)nc13)OCCO2` was -71.4% (inactive). As for `Cc1ccccc1OCCC(=O)Nc1c(C)n(C)n(-c2ccccc2)c1=O`, the figure is 13.7% (inactive); as for `CC(C)CNC(=O)c1cc(-c2ccc(Br)cc2)on1`, 52.5% (active).

For `Clc1ccc(Cc2nn3c(-c4ccncc4)nnc3s2)cc1`, the activation was 15.3% (inactive). As to `COc1cc(C2C(C#N)=C(C)NC3=C2C(=O)CC(C)(C)C3)ccc1O` (stereo not given), the activation is 1.5% (inactive). For `CCc1ccc(N2CC(C(=O)NC3=NCCS3)CC2=O)cc1` (stereo not given), the activation was -7.9% (inactive).
